Test results published in publication PMC6436633 (ChemMedChem, 2018).
Like-named read-outs stand apart in the source and are kept apart here.

How the values were obtained:
[1] = test system: P. falciparum Dd2 asexual blood stage parasites; test: P. falciparum Dd2 asexual blood stage inhibition; format: cell-based, Plasmodium falciparum; details: read-out: blood stage parasite EC50, dose-response
In short: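 Asexual blood-stage P. falciparum Dd2 cultured with test compound in O-positive human blood for 72 h at 37 °C under 93% N2, 4% CO2, 3% O2, with 0.2% DMSO final. Nuclei then stained with SYBR Green I and fluorescence read. Data normalised to DMSO, with artesunate as positive control.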

PfPK5 [2] = target: T1, PfPK5 (Plasmodium falciparum, UniProt P61075); test: KINOMEscan active-site-directed competition binding assay, PfPK5; details: read-out: PfPK5 Kd(app), determined in duplicate, 0–30 μM
PfPK5 [3] = target: T1, PfPK5; details: read-out: PfPK5 Kd; cited from earlier work
HuH7 cells = format: cell-based, human
PfPK5 [4] = target: T1, PfPK5; details: read-out: PfPK5 IC50; cited from earlier work

T1 sequence (P61075 whole entry): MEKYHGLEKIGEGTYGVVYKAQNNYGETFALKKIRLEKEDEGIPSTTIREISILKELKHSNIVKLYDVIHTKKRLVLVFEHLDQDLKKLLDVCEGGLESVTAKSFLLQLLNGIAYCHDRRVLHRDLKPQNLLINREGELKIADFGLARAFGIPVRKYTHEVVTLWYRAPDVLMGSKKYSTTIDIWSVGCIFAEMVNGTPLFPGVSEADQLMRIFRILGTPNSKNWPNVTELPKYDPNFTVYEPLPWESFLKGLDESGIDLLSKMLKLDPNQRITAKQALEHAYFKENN

SMILES	EC50 [1] [µM]	Kd (PfPK5 [2]) [µM]	Kd (PfPK5 [3]) [µM]	EC50 (HuH7 cells) [µM]	IC50 (PfPK5 [4]) [µM]
Nc1nc(Nc2ccc(S(N)(=O)=O)cc2)nn1C(=S)Nc1c(F)cccc1F [Compound 1a]	0.14	0.37	0.32	67	–
CC(C)[C@H](CO)Nc1nc(Nc2cccc(Cl)c2)c2ncn(C(C)C)c2n1 [Purvalanol A, purvalanol A]	–	–	–	–	8
O=C1Nc2ccccc2/C1=C1/Nc2ccccc2/C1=N\O [indirubin-3´-monoxime]	–	–	–	–	6
